Results on 32 compounds are retold here after ChEMBL document CHEMBL1140709, “Design, synthesis, and biological evaluation of (E)-styrylbenzylsulfones as novel anticancer agents” (J Med Chem, 2008).

Molecules are shown by their SMILES. pIC50: −log10 of the molar value.

What all share (format): functional, cell-based
One assay concerns BT-20. As to the kind of experiment: Antitumor activity against human BT20 cells by trypan blue exclusion assay. The method, boiled down: (§1)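 Tumour cells were grown in DMEM or RPMI with 10% fetal bovine serum and 1 unit/mL penicillin-streptomycin. They were seeded in six-well dishes at 1.0 × 10⁵ cells/mL/well, and compound was added 24 h later over a range of concentrations. After 96 h of exposure, viable cells in duplicate wells were counted by trypan blue exclusion.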

For another assay, the system named is DU-145. As to the kind of experiment: Antitumor activity against AR-negative human DU145 cells by trypan blue exclusion assay. The method, boiled down: as §1
Assay [1] in a line: Antitumor activity against human H157 cells by trypan blue exclusion assay. The note with it: NCI-H157. A digest of the protocol:
as §1

The next assay deals with DLD-1. Briefly: Antitumor activity against human DLD1 cells by trypan blue exclusion assay. A digest of the protocol: as §1

By pIC50 is commonly meant the IC50 on a negative log10 scale, so that one unit is a factor of ten. A lower pIC50 goes with a large IC50. `COc1ccc(CS(=O)(=O)/C=C/c2ccc(C)cc2C)cc1`: the negative-log IC50 (pIC50) with BT-20 was 4.82; with DU-145, 4.92; in assay [1], 4.82; in the assay with DLD-1, 4.82.
Turning to `COc1ccc(CS(=O)(=O)/C=C/c2cc(OC)cc(OC)c2)cc1`, the pIC50 (in the assay on BT-20; in the assay on DU-145; in assay [1]; in the assay with DLD-1) was < 4.70 each time.
For the compound `COc1ccc(CS(=O)(=O)/C=C/c2ccc(OC)cc2OC)cc1`, the pIC50 (in the assay with BT-20; in the assay on DU-145; in assay [1]; in the assay with DLD-1) was < 4.70 throughout.
In the case of `COc1cc(OC)c(/C=C/S(=O)(=O)Cc2ccc(Cl)cc2)c(OC)c1`, the pIC50 is 5.00 in the assay on BT-20, 5.12 with DU-145, 4.82 in assay [1] and 4.82 with DLD-1.
As for `COc1cc(OC)c(/C=C/S(=O)(=O)Cc2ccc(O)cc2)c(OC)c1`, the pIC50 in the assay with BT-20 is 4.82; with DU-145, 5.12; in assay [1], 4.70; in the assay with DLD-1, 4.70.
For the compound `COc1ccc(CS(=O)(=O)/C=C/c2ccc(OC)c(OC)c2OC)cc1`, the pIC50 (with BT-20; in the assay on DU-145; in assay [1]; with DLD-1) was < 4.70 throughout.
On to `COc1ccc(CS(=O)(=O)/C=C/c2ccc(N)cc2)cc1`, for which the negative-log IC50 (pIC50) (in the assay on BT-20; in the assay on DU-145; in assay [1]; with DLD-1) was < 4.70 each time.
Take `COc1ccc(CS(=O)(=O)/C=C/c2ccc(F)cc2)cc1`: the negative logarithm of the IC50 (pIC50) in the assay on BT-20 was 5.82; in the assay on DU-145 it was 5.90; in assay [1] it was 5.60; in the assay with DLD-1, 5.70.
Take `COc1ccc(CS(=O)(=O)/C=C/c2ccc(OC)c(OC)c2)cc1`: the pIC50 (with BT-20; in the assay with DU-145; in assay [1]; with DLD-1) was < 4.70 in each case.
With `COc1cc(OC)c(/C=C/S(=O)(=O)Cc2ccc(OC)c(OC)c2OC)c(OC)c1`, the pIC50 in the assay with BT-20 was 4.82; in the assay on DU-145, 4.90; in assay [1], 4.82; with DLD-1, 4.82.
Take `COc1ccc(/C=C/S(=O)(=O)Cc2ccc(OC)cc2)cc1`: the pIC50 (with BT-20; in the assay with DU-145; in assay [1]; in the assay on DLD-1) was < 4.70 in each case.
With `COc1ccc(CS(=O)(=O)/C=C/c2ccc([N+](=O)[O-])cc2)cc1`, the pIC50 with BT-20 is 5.30; with DU-145, 5.12; in assay [1], 5.12; in the assay on DLD-1, 5.30.
Turning to `COc1cc(OC)c(/C=C/S(=O)(=O)Cc2ccc(C(=O)O)cc2)c(OC)c1`, the pIC50 in the assay on BT-20 is 4.82; in the assay with DU-145, 5.00; in assay [1], 4.76; in the assay on DLD-1, 4.82.
On to `COc1ccc(CS(=O)(=O)/C=C/c2ccc(Cl)cc2)cc1`, for which the negative-log IC50 (pIC50) in the assay with BT-20 is 5.70; in the assay with DU-145, 5.60; in assay [1] it was 5.46; with DLD-1 it was 5.52.
Taken in the same sequence, the figures for `COc1ccc(CS(=O)(=O)/C=C/c2c(OC)cc(F)cc2OC)cc1` were 6.12, 6.30, 6.30 and 6.12.
The corresponding values for `COc1ccc(CS(=O)(=O)/C=C/c2ccccc2OC)cc1` are 5.30, 5.46, 5.30 and 5.12.
Taken in the same sequence, the figures for `COc1ccc(CS(=O)(=O)/C=C/c2ccc(F)cc2Cl)cc1` were 5.60, 5.70, 5.60 and 5.40.
In the case of `COc1ccc(CS(=O)(=O)/C=C/c2ccc(F)cc2OC)cc1`, the negative logarithm of the IC50 (pIC50) is 4.82 in the assay with BT-20, 5.00 with DU-145, 4.70 in assay [1] and 4.82 in the assay on DLD-1.
On to `COc1ccc(CS(=O)(=O)/C=C/c2c(OC)cc(O)cc2OC)cc1`, for which the negative logarithm of the IC50 (pIC50) (in the assay with BT-20; with DU-145; in assay [1]; in the assay with DLD-1) was < 4.70 in each case.
Take `COc1cc(OC)c(/C=C/S(=O)(=O)Cc2cc(OC)c(OC)c(OC)c2)c(OC)c1`: the negative-log IC50 (pIC50) (with BT-20; with DU-145; in assay [1]; in the assay with DLD-1) was < 4.70 in each case.
With `COc1ccc(CS(=O)(=O)/C=C/c2cc(OC)c(OC)c(OC)c2)cc1O`, the pIC50 with BT-20 was 5.12; with DU-145 it was 5.30; in assay [1], 5.00; in the assay on DLD-1, 5.00.
Regarding `COc1ccc(CS(=O)(=O)/C=C/c2c(OC)cc(O)cc2OC)cc1O`, the pIC50 was 6.60 with BT-20, 6.30 in the assay with DU-145, 6.30 in assay [1] and 6.30 with DLD-1.
For `COc1ccc(CS(=O)(=O)/C=C/c2c(OC)cccc2OC)cc1`, the pIC50 is 6.40 in the assay on BT-20, 6.60 with DU-145, 6.15 in assay [1] and 6.15 with DLD-1.
Turning to `COc1cc(OC)c(/C=C/S(=O)(=O)Cc2ccc(OC(F)(F)F)cc2)c(OC)c1`, the pIC50 with BT-20 was 5.52; with DU-145, 5.40; in assay [1], 5.22; with DLD-1, 5.40.
With `COc1cc(OC)c(/C=C/S(=O)(=O)Cc2ccc(C#N)cc2)c(OC)c1`, the negative logarithm of the IC50 (pIC50) in the assay on BT-20 was 4.90; with DU-145, 5.12; in assay [1] it was 4.82; with DLD-1, 4.70.
The corresponding values for `COc1ccc(CS(=O)(=O)/C=C/c2cc(C)cc(C)c2)cc1` are < 4.70, < 4.70, < 4.70 and < 4.70.
The corresponding values for `COc1cc(OC)c(/C=C/S(=O)(=O)Cc2ccc([N+](=O)[O-])cc2)c(OC)c1` are 4.82, 4.82, 4.70 and 4.82.
Take `COc1ccc(CS(=O)(=O)/C=C/c2c(C)cccc2C)cc1`: the pIC50 (with BT-20; in the assay on DU-145; in assay [1]; in the assay on DLD-1) was < 4.70 each time.
In the case of `COc1ccc(CS(=O)(=O)/C=C/c2cc(OC)c(OC)c(OC)c2)cc1`, the pIC50 (in the assay with BT-20; in the assay on DU-145; in assay [1]; with DLD-1) was < 4.70 in each case.
Regarding `COc1ccc(CS(=O)(=O)/C=C/c2c(C)cc(C)cc2C)cc1`, the pIC50 (in the assay on BT-20; in the assay on DU-145; in assay [1]; in the assay on DLD-1) was < 4.70 each time.
`COc1ccc(CS(=O)(=O)/C=C/c2cc(OC)c(OC)cc2OC)cc1`: the pIC50 (in the assay on BT-20; in the assay with DU-145; in assay [1]; with DLD-1) was < 4.70 throughout.
Regarding `COc1ccc(CS(=O)(=O)/C=C/c2cc(OC)ccc2OC)cc1`, the pIC50 (in the assay on BT-20; with DU-145; in assay [1]; in the assay with DLD-1) was < 4.70 throughout.
